Reference: ChEMBL document CHEMBL2406959, “Synthesis and evaluation of diaryl sulfides and diaryl selenide compounds for antitubulin and cytotoxic activity” (Bioorg Med Chem Lett, 2013)
Values belong to the molecule of their own block, whether it stands above or below them.

Assays:
PC-3 = assay: Cytotoxicity against human PC3 cells after 48 hrs by sulforhodamine B assay; type: functional, cell-based; conditions: PC-3, 48 h
[1] = Inhibition of bovine brain tubulin polymerization incubated for 15 mins prior to GTP addition measured after 20 mins by spectrophotometry; parameters: species or system Bos taurus
Bos taurus [2] = species: Bos taurus; assay: Displacement of [3H]colchicine from bovine brain tubulin at 5 uM after 10 mins by scintillation counting analysis relative to control
HT-29 = assay: Cytotoxicity against human HT-29 cells after 48 hrs by sulforhodamine B assay; type: functional, cell-based; conditions: HT-29, 48 h
In short: (§1)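 Human 786 (kidney), HT-29 (colon) and PC-3 (prostate) cancer cells exposed to compounds for 48 h at 37 °C.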

[3] = Cytotoxicity against human 786 cells after 48 hrs by sulforhodamine B assay; type: functional, cell-based; in short: as §1
MCF7 = assay: Cytotoxicity against human MCF7 cells after 96 hrs by sulforhodamine B assay; type: functional, cell-based; conditions: MCF7, 96 h
In short: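 Human MCF-7 breast cancer cells incubated with compounds for 96 h at 37 °C.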

Bos taurus [4] = species: Bos taurus; assay: Displacement of [3H]colchicine from bovine brain tubulin at 1 uM after 10 mins by scintillation counting analysis relative to control
Tubulin = assay: Inhibition of tubulin (unknown origin) polymerization after 20 mins; type: protein-complex assay, Homo sapiens

SMILES: COc1ccc([Se][Se]c2ccc(OC)cc2)cc1
- IC50 (PC-3): 1990 nM
- IC50 [1]: 1700 nM
- inhibition (Bos taurus [2]): 34%
- IC50 (HT-29): 59500 nM
- IC50 [3]: 20700 nM
- IC50 (MCF7): > 10000 nM

SMILES: COc1ccc([Se]c2cc(OC)c(OC)c(OC)c2)cc1
- IC50 (PC-3): 80 nM
- inhibition (Bos taurus [4]): 74%
- IC50 [1]: 620 nM
- inhibition (Bos taurus [2]): 94%
- IC50 (HT-29): 280 nM
- IC50 [3]: 680 nM
- IC50 (MCF7): 10 nM

SMILES: COc1ccc(/C=C\c2cc(OC)c(OC)c(OC)c2)cc1O [COMBRETASTATIN A4]
- IC50 (PC-3): 1000 nM
- IC50 [3]: 5000 nM
- IC50 (MCF7): 6 nM

SMILES: COc1ccc([Se]c2ccc(OC)cc2)cc1
- IC50 (PC-3): 8800 nM
- IC50 [1]: > 20000 nM
- IC50 (HT-29): 210000 nM
- IC50 (MCF7): > 10000 nM

- IC50 [1]: 2800 nM
- inhibition (Bos taurus [2]): 58%
SMILES: COc1ccc(Sc2cc(OC)c(OC)c(OC)c2)cc1[N+](=O)[O-]
- IC50 (PC-3): 200 nM
- IC50 (HT-29): 630 nM
- IC50 [3]: 1710 nM
- IC50 (MCF7): 1000 nM

SMILES: COc1cccc2c1C(=O)c1c(O)c3c(c(O)c1C2=O)C[C@@](O)(C(=O)CO)C[C@@H]3O[C@H]1C[C@H](N)[C@H](O)[C@H](C)O1 [DOXORUBICIN]
- IC50 (HT-29): 440 nM
- IC50 [3]: 330 nM

- inhibition (Bos taurus [4]): 74%
- IC50 [1]: 740 nM
- inhibition (Bos taurus [2]): 95%
SMILES: COc1ccc(Sc2cc(OC)c(OC)c(OC)c2)cc1N
- IC50 (PC-3): 530 nM
- IC50 (HT-29): 1310 nM
- IC50 [3]: 1240 nM
- IC50 (MCF7): 8 nM

SMILES: COc1ccc(/C=C\c2cc(OC)c(OC)c(OC)c2)cc1[N+](=O)[O-]
- IC50 (Tubulin): 1800 nM

- IC50 [1]: 5400 nM
- inhibition (Bos taurus [2]): 9%
SMILES: COc1cc(SSc2cc(OC)c(OC)c(OC)c2)cc(OC)c1OC
- IC50 (PC-3): 6750 nM
- IC50 (HT-29): 76500 nM
- IC50 [3]: 112000 nM
- IC50 (MCF7): > 10000 nM
